Experimental data: ChEMBL document CHEMBL4257488, “Synthesis and evaluation of nuciferine and roemerine enantiomers as 5-HT2 and α1 receptor antagonists” (Medchemcomm, 2018)

Columns and labels:
[1] = target: Serotonin 2 receptors; 5-HT2a & 5-HT2c (Homo sapiens) (UniProt P28223+P28335); assay: Selectivity ratio of Kb for human 5-HT2C receptor to Kb for human 5-HT2A receptor
How it was run: (§1)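 Ratio of the Kb at receptor Y to the Kb at receptor X. Each Kb came from TGFα-shedding antagonist curves in transfected HEK293 cells, converted from IC50 with the modified Gaddum equation IC50/([A]/EC50 − 1).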

Homo sapiens [2] = species on record: Homo sapiens; assay: Selectivity ratio of Kb for human 5-HT2B receptor to Kb for human 5-HT2A receptor; how it was run: as §1
Homo sapiens [3] = species on record: Homo sapiens; assay: Selectivity ratio of Kb for human adrenergic alpha1A receptor to Kb for human 5-HT2A receptor; how it was run: as §1
[4] = target: T1, Alpha-1A adrenergic receptor (Homo sapiens) (UniProt P35348); assay: Antagonist activity at human adrenergic alpha1A receptor expressed in HEK293 cells assessed as inhibition of noradrenaline-induced receptor activation preincubated for 15 mins followed by noradrenaline addition and measured after 1 hr by TGFalpha shedding assay
T1 sequence (whole entry): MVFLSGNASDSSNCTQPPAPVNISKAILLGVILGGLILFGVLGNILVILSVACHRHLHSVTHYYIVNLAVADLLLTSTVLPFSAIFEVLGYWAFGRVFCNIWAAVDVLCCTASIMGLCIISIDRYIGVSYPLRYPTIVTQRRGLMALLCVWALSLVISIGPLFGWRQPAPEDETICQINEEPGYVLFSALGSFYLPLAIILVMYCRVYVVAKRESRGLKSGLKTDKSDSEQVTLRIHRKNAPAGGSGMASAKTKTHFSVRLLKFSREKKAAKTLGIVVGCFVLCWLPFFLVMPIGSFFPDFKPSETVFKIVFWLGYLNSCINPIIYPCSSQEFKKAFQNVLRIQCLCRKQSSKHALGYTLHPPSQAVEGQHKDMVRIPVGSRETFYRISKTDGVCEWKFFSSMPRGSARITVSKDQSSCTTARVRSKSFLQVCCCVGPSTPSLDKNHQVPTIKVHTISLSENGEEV

Homo sapiens [5] = species on record: Homo sapiens; assay: Selectivity ratio of Kb for human adrenergic alpha1D receptor to Kb for human adrenergic alpha1A receptor; how it was run: as §1
[6] = target: 5-hydroxytryptamine receptor 2A (Homo sapiens) (UniProt P28223); assay: Antagonist activity at human 5-HT2A receptor expressed in HEK293 cells assessed as inhibition of serotonin-induced receptor activation preincubated for 15 mins followed by serotonin addition and measured after 1 hr by TGFalpha shedding assay; assay type: functional, cell-based
Sequence of 5-hydroxytryptamine receptor 2A (Homo sapiens) (P28223 whole entry): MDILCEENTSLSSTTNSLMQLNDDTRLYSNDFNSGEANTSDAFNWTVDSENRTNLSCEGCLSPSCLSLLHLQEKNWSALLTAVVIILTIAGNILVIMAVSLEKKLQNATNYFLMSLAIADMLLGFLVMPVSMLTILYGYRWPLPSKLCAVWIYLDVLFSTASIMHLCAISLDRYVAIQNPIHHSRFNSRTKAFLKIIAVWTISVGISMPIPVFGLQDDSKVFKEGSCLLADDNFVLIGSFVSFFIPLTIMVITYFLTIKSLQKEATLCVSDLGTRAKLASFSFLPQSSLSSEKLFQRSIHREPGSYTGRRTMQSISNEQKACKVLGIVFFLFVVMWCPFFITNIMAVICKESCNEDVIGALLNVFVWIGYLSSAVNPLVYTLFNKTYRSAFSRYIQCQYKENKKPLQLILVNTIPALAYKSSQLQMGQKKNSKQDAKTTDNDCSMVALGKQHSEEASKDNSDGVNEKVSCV
How it was run: (§2)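 HEK293 cells were co-transfected with the receptor construct and alkaline phosphatase-tagged TGFα, then seeded in HBSS. Cells were pretreated 15 min with compound (0.1 nM–30 µM final), then given serotonin at final 1 µM (5-HT2A) or 0.1 µM (5-HT2B, 5-HT2C) for 1 h at 37 °C. Kb came from IC50 via the modified Gaddum equation.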

[7] = target: T2, 5-hydroxytryptamine receptor 2C (Homo sapiens) (UniProt P28335); assay: Antagonist activity at human 5-HT2C receptor expressed in HEK293 cells assessed as inhibition of serotonin-induced receptor activation preincubated for 15 mins followed by serotonin addition and measured after 1 hr by TGFalpha shedding assay; assay type: functional, cell-based
T2 sequence (whole entry): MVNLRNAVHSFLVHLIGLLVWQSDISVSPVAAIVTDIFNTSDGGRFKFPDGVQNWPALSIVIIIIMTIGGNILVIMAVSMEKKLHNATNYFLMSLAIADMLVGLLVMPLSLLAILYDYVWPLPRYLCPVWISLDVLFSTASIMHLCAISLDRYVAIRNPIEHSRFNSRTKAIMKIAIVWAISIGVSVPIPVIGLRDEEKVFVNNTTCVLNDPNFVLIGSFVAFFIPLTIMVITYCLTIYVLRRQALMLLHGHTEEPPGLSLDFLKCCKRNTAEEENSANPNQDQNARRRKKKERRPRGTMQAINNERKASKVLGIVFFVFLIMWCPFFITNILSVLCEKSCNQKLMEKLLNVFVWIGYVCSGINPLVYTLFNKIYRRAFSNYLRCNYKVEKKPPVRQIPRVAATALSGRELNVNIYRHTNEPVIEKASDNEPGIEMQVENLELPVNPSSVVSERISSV
How it was run: as §2, with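 “°C. Readout was supernatant/total AP activity (p-nitrophenol, 405 nm), normalised to maximal agonist response, in triplicate.” for “°C.”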

[8] = target: T3, Alpha-1D adrenergic receptor (Homo sapiens) (UniProt P25100); assay: Antagonist activity at human adrenergic alpha1D receptor expressed in HEK293 cells assessed as inhibition of noradrenaline-induced receptor activation preincubated for 15 mins followed by noradrenaline addition and measured after 1 hr by TGFalpha shedding assay
T3 sequence (whole entry): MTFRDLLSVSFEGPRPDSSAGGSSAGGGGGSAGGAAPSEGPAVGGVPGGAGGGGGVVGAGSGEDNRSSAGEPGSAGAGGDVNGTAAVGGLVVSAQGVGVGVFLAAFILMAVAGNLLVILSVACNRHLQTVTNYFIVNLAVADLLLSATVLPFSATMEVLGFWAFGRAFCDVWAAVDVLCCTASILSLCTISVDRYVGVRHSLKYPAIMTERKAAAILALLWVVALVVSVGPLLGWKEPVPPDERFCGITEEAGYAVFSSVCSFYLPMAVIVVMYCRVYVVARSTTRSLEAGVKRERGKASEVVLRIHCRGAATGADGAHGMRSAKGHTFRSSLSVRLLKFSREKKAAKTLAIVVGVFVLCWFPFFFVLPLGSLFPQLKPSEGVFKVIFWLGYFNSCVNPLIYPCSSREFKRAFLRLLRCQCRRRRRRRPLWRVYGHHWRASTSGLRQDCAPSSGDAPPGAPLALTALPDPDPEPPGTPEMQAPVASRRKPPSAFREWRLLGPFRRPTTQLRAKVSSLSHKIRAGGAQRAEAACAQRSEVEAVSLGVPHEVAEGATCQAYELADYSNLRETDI

Homo sapiens [9] = species on record: Homo sapiens; assay: Selectivity ratio of Kb for human adrenergic alpha1B receptor to Kb for human adrenergic alpha1A receptor; how it was run: as §1
[10] = target: 5-hydroxytryptamine receptor 2B (Homo sapiens) (UniProt P41595); assay: Antagonist activity at human 5-HT2B receptor expressed in HEK293 cells assessed as inhibition of serotonin-induced receptor activation preincubated for 15 mins followed by serotonin addition and measured after 1 hr by TGFalpha shedding assay; assay type: functional, cell-based; how it was run: as §2
Sequence of 5-hydroxytryptamine receptor 2B (Homo sapiens) (P41595 whole entry): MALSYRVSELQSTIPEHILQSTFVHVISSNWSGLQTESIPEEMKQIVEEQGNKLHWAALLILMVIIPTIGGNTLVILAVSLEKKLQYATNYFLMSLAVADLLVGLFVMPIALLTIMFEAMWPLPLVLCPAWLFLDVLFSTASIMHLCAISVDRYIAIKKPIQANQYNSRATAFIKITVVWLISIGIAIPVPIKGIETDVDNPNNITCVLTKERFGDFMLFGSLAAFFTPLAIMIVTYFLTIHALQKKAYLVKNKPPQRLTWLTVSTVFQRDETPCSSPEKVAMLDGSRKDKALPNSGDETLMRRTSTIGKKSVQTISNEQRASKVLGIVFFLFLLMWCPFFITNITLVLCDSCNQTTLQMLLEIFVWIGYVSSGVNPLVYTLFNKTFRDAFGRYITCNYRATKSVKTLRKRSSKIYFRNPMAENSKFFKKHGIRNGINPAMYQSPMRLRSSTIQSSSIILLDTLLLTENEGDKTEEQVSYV

Homo sapiens [11] = species on record: Homo sapiens; assay: Selectivity ratio of Kb for human adrenergic alpha1D receptor to Kb for human adrenergic alpha1B receptor; how it was run: as §1
Homo sapiens [12] = species on record: Homo sapiens; assay: Selectivity ratio of Kb for human 5-HT2B receptor to Kb for human 5-HT2C receptor; how it was run: as §1
[13] = target: T4, Alpha-1B adrenergic receptor (Homo sapiens) (UniProt P35368); assay: Antagonist activity at human adrenergic alpha1B receptor expressed in HEK293 cells assessed as inhibition of noradrenaline-induced receptor activation preincubated for 15 mins followed by noradrenaline addition and measured after 1 hr by TGFalpha shedding assay
T4 sequence (whole entry): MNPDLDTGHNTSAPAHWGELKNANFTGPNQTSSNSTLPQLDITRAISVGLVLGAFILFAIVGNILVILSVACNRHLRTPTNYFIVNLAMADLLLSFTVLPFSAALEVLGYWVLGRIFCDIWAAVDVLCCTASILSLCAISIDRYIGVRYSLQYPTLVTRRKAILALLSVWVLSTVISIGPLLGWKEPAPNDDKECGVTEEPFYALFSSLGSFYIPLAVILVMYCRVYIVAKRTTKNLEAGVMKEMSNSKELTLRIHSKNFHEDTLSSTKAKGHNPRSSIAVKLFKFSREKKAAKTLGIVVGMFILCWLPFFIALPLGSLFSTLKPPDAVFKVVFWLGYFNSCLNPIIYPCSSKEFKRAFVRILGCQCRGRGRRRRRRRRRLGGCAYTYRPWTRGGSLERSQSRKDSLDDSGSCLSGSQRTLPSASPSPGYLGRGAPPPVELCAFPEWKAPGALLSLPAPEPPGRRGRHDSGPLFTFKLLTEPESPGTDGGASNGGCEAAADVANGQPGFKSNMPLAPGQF

Homo sapiens [14] = species on record: Homo sapiens; assay: Selectivity ratio of Kb for human adrenergic alpha1B receptor to Kb for human 5-HT2A receptor; how it was run: as §1
[15] = target: T5, Alpha-1B adrenergic receptor (Homo sapiens, UniProt P35368); assay: Displacement of [125I]-HEAT from human adrenergic alpha1B receptor expressed in rat-1 cells; assay type: cell-based
T5 sequence (P35368 whole entry): T4 sequence (whole entry)

[16] = target: T6, Alpha-1A adrenergic receptor (Homo sapiens, UniProt P35348); assay: Displacement of [125I]-HEAT from human adrenergic alpha1A receptor expressed in rat-1 cells; assay type: cell-based
T6 sequence (P35348 whole entry): T1 sequence (whole entry)

Homo sapiens [17] = species on record: Homo sapiens; assay: Selectivity ratio of Kb for human adrenergic alpha1D receptor to Kb for human 5-HT2C receptor; how it was run: as §1
Homo sapiens [18] = species on record: Homo sapiens; assay: Selectivity ratio of Kb for human adrenergic alpha1A receptor to Kb for human 5-HT2C receptor; how it was run: as §1
Homo sapiens [19] = species on record: Homo sapiens; assay: Selectivity ratio of Kb for human adrenergic alpha1B receptor to Kb for human 5-HT2C receptor; how it was run: as §1
[20] = target: T7, Alpha-1D adrenergic receptor (Homo sapiens, UniProt P25100); assay: Displacement of [125I]-HEAT from human adrenergic alpha1D receptor expressed in rat-1 cells; assay type: cell-based
T7 sequence (P25100 whole entry): T3 sequence (whole entry)

Homo sapiens [21] = species on record: Homo sapiens; assay: Selectivity ratio of Kb for human adrenergic alpha1D receptor to Kb for human 5-HT2A receptor; how it was run: as §1

Sequence of Serotonin 2 receptors; 5-HT2a & 5-HT2c (Homo sapiens) (P28223 whole entry, looked up, one chain of several): as the sequence (P28223 whole entry) above

Row | SMILES | Selectivity ratio [1] | Selectivity ratio (Homo sapiens [2]) | Selectivity ratio (Homo sapiens [3]) | Kb [4] [nM] | pKb [4] | Selectivity ratio (Homo sapiens [5]) | Kb [6] [nM] | pKb [6] | Kb [7] [nM] | pKb [7] | Kb [8] [nM] | pKb [8] | Selectivity ratio (Homo sapiens [9]) | Kb [10] [nM] | pKb [10] | Selectivity ratio (Homo sapiens [11]) | Selectivity ratio (Homo sapiens [12]) | Kb [13] [nM] | pKb [13] | further results
1 | COc1cc2c3c(c1OC)-c1ccccc1C[C@@H]3N(C)CC2 | 0.4 | 0.5 | 1 | 67.1 | 6.91 to 7.17 | 2 | 84.3 | 6.85 to 7.07 | 30.9 | 7.51 | 116 | 6.94 | 5 | 41.7 | 7.38 | 0.4 | 1 | 316 | 6.5 | –
2 | CN1CCc2cc3c(c4c2[C@H]1Cc1ccccc1-4)OCO3 | 1 | 8 | 32 | 338 | 6.38 to 6.47 | 0.1 | 10.8 | 7.88 to 7.97 | 15.1 | 7.82 | 46 | 7.34 | 0.8 | 84 | 7.08 | 0.2 | 6 | 266 | 6.57 | Selectivity ratio (Homo sapiens [14]): 18 to 32; Ki [15]: 3160 nM; Ki [16]: 251 nM; Selectivity ratio (Homo sapiens [17]): 3 to 4; Selectivity ratio (Homo sapiens [18]): 18 to 32; Selectivity ratio (Homo sapiens [19]): 18 to 32; Ki [20]: 631 nM; Selectivity ratio (Homo sapiens [21]): 3 to 4
3 | CN1CCc2cc3c(c4c2[C@@H]1Cc1ccccc1-4)OCO3 | 2 | 2 | 3 | 86 | 6.62 to 7.07 | 1 | 42.9 | 7.06 to 7.37 | 76.9 | 7.12 | 92.2 | 7.04 | 2 | 92.7 | 7.03 | 0.6 | 1 | 154 | 6.81 | –
4 | COc1cc2c3c(c1OC)-c1ccccc1C[C@H]3N(C)CC2 | 0.6 | 0.5 | 1 | 37.8 | 7.31 to 7.42 | 4 | 65.3 | 7.18 to 7.26 | 36.4 | 7.44 | 165 | 6.78 | 2 | 31 | 7.51 | 3 | 1 | 60.6 | 7.22 | –
